In ChEMBL document CHEMBL2401636, “Investigation of the noncovalent binding mode of covalent proteasome inhibitors around the transition state by combined use of cyclopropylic strain-based conformational restriction and computational modeling” (J Med Chem, 2013):

How the values were obtained:
[1] = Inhibition of chymotrypsin-like activity of human 20S proteasome using succinyl-Leu-Leu-Val-Tyr-4-methylcoumaryl-7-amide as substrate after 60 mins by fluorescence assay
HCT-116 = test: Cytotoxicity against human HCT116 cells after 72 hrs; assay type: functional, cell-based; details: HCT-116, 72 h
[2] = Cytotoxicity against human HS-Sultan cells after 72 hrs; assay type: functional, cell-based
KB = test: Cytotoxicity against human KB cells after 72 hrs; assay type: functional, cell-based
[3] = Half life in human AB serum at 23 mM by RP-HPLC analysis; assay type: ADME, cell-free
How it was run: (§1)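 Water-soluble analogues incubated at 37 °C in 0.1 M TEAA buffer, pH 7.4, or in human AB serum. Compound remaining was followed over time by HPLC, and the half-life was derived. Buffer half-lives are given in hours and serum half-lives in minutes.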

[4] = Half life in TEAA buffer at 7.5 mM by RP-HPLC analysis; assay type: physicochemical; how it was run: as §1
[5] = Inhibition proteasome (unknown origin); set-up: species or system Homo sapiens

CC[C@H](C)[C@@H]1C(=O)O[C@H]1C(=O)N[C@H]1C[C@H]1[C@H](C)[C@@H](CCc1ccccc1)NC(=O)[C@H](C)NC(=O)c1ccc2ccccc2c1
IC50 [1]: 630 nM

CC[C@H](C)[C@@H]1C(=O)O[C@H]1C(=O)N[C@H]1C[C@H]1[C@H](C)[C@@H](CCc1ccccc1)NC(=O)[C@H](C)NC(=O)OCc1ccccc1
IC50 (HCT-116): > 10000 nM
IC50 [2]: 1800 nM
IC50 (KB): > 10000 nM
IC50 [1]: 280 nM

CC[C@H](C)[C@@H]1C(=O)O[C@H]1C(=O)N[C@H]1C[C@H]1[C@@H](C)[C@@H](CCc1ccccc1)NC(=O)[C@H](C)NC(=O)c1ccc2ccccc2c1
IC50 [1]: 42 nM

CC[C@H](C)[C@@H]1C(=O)O[C@H]1C(=O)N[C@H]1C[C@H]1C[C@@H](CCc1ccccc1)NC(=O)[C@H](C)NC(=O)c1ccc2ccccc2c1
IC50 [1]: 10 nM

CC[C@H](C)[C@@H]1C(=O)O[C@H]1C(=O)N[C@H]1C[C@H]1[C@@H](C)[C@@H](CCc1ccccc1)NC(=O)[C@H](C)N
half-life at 23000 µM [3]: 4.2 min
half-life at 7500 µM [4]: 14 h

CC[C@H](C)[C@@H]1C(=O)O[C@H]1C(=O)N[C@H]1C[C@H]1[C@@H](C)[C@@H](CCc1ccccc1)NC(=O)c1ccc2ccccc2c1
IC50 [1]: 140 nM

CC[C@H](C)[C@@H]1C(=O)O[C@H]1C(=O)N[C@H]1C[C@H]1C[C@@H](CCc1ccccc1)NC(=O)c1ccc2ccccc2c1
IC50 [1]: 33 nM

CC[C@H](C)[C@@H]1C(=O)O[C@H]1C(=O)N[C@H]1C[C@H]1[C@H](C)[C@@H](CCc1ccccc1)NC(=O)[C@H](C)N
half-life at 23000 µM [3]: 4.7 min
half-life at 7500 µM [4]: 21 h

CC[C@H](C)[C@@H]1C(=O)O[C@H]1C(=O)N[C@H]1C[C@H]1C[C@H](NC(=O)[C@H](C)N)C(=O)O [BELACTOSIN A]
IC50 [5]: 304 nM
IC50 [1]: 1440 nM

CC[C@H](C)[C@@H]1C(=O)O[C@H]1C(=O)N[C@H]1C[C@H]1C[C@@H](CCc1ccccc1)NC(=O)[C@H](C)NC(=O)OCc1ccccc1
IC50 [2]: 870 nM
IC50 (KB): 2600 nM
IC50 [1]: 5.7 nM

CC[C@H](C)[C@@H]1C(=O)O[C@H]1C(=O)N[C@H]1C[C@H]1[C@@H](C)[C@@H](CCc1ccccc1)NC(=O)[C@H](C)NC(=O)OCc1ccccc1
IC50 (HCT-116): 630 nM
IC50 [2]: 310 nM
IC50 (KB): 1700 nM
IC50 [1]: 47 nM

CC[C@H](C)[C@@H]1C(=O)O[C@H]1C(=O)N[C@H]1C[C@H]1C[C@@H](CCc1ccccc1)NC(=O)[C@H](C)N (mixture of isomers)
half-life at 23000 µM [3]: 2.3 min
half-life at 7500 µM [4]: 10 h

CC[C@H](C)[C@@H]1C(=O)O[C@H]1C(=O)N[C@H]1C[C@H]1[C@H](C)[C@@H](CCc1ccccc1)NC(=O)c1ccc2ccccc2c1
IC50 [1]: 750 nM
